# Test results from ChEMBL document CHEMBL4177766, “Targeting a Subpocket in Trypanosoma brucei Phosphodiesterase B1 (TbrPDEB1) Enables the Structure-Based Discovery of Selective Inhibitors with Trypanocidal Activity” (J Med Chem, 2018).
# The source made the active and inactive calls. The calls are words filed in the database; no cut-off is given here.
# Assays:
# [1] = target: 3',5'-cyclic-AMP phosphodiesterase 4B (Homo sapiens, UniProt Q07343); test: Inhibition of full length recombinant human PDE4B1 expressed in Sf21 insect cells using cAMP as substrate by scintillation proximity assay
# [2] = target: T1, Class 1 phosphodiesterase PDEB1 (Trypanosoma brucei) (UniProt Q8WQX9); test: Inhibition of PDEB1 in bloodstream form of Trypanosoma brucei Lister 427 assessed as increase in intracellular cAMP levels at 0.3 uM after 5 hrs by ELISA; assay type: cell-based
# T1 sequence (whole entry): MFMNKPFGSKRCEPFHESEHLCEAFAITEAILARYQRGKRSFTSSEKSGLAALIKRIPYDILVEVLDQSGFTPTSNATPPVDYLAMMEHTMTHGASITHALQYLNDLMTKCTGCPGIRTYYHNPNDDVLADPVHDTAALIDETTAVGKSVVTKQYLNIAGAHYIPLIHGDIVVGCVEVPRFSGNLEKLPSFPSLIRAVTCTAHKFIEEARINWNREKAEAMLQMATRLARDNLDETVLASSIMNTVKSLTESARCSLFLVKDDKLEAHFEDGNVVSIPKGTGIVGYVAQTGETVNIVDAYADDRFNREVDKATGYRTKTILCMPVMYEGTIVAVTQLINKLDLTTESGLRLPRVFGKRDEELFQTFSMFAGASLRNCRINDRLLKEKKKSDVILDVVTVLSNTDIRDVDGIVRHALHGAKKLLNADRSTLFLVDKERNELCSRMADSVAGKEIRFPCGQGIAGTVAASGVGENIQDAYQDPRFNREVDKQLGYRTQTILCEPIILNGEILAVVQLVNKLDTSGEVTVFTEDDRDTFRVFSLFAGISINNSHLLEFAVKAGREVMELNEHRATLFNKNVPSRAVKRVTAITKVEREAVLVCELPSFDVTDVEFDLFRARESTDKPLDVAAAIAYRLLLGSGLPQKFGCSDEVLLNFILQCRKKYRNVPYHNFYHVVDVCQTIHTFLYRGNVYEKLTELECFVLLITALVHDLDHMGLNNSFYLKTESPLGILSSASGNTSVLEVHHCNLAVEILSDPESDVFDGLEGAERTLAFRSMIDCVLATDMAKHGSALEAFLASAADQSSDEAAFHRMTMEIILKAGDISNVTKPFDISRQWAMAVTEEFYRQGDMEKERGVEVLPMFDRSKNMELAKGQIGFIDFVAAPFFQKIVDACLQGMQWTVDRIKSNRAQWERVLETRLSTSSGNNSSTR
# Outline: (§1)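 Log-phase bloodstream forms in HMI-9/FBS at 2 × 10^6 cells/mL, 6 mL subcultures; test drug 0.1–10 μM, reference inhibitor 0.3 μM, pentamidine 0.025 μM or no drug; 5 h at 37 °C, 5% CO2. 5 × 10^6 cells pelleted, lysed 20 min on ice in 0.1 M HCl, supernatant frozen for cAMP. Duplicates; mean of four determinations ± SEM; Student's t-test.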
# [3] = target: T2, Class 1 phosphodiesterase PDEB1 (Trypanosoma brucei, UniProt Q8WQX9); test: Inhibition of full length Trypanosoma brucei PDEB1 expressed in Sf21 insect cells using cAMP as substrate by scintillation proximity assay
# T2 sequence (Q8WQX9 whole entry): T1 sequence (whole entry)
# Outline: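 Enzyme amount set so that under 20% of substrate was consumed. Ki reported as mean ± SD of at least two independent experiments.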
# [4] = target: T1, Class 1 phosphodiesterase PDEB1 (Trypanosoma brucei); test: Inhibition of PDEB1 in bloodstream form of Trypanosoma brucei Lister 427 assessed as increase in intracellular cAMP levels at 0.025 uM after 5 hrs by ELISA; assay type: cell-based; outline: as §1
# [5] = Selectivity ratio of Ki for full length recombinant human PDE4B1 to Ki for full length Trypanosoma brucei PDEB1
# Trypanosoma brucei [6] = test: Antitrypanosomal activity against trypomastigote form of Trypanosoma brucei Squib 427 assessed as parasite growth inhibition after 72 hrs by resazurin assay; assay type: functional, organism-based; conditions: Squib 427, 72 h
# Outline: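 Suramin-sensitive Squib-427 bloodstream trypomastigotes grown in HMI-9 + 10% FCS at 37 °C, 5% CO2. About 1.5 × 10^4 parasites per well exposed to five concentrations (64, 16, 4, 1, 0.25 μM), DMSO ≤0.5% final. After 72 h, resazurin added and absorbance read at 540 nm 4 h later, expressed as % of blank controls. Suramin reference; IC50 from triplicate experiments, mean ± SD.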
# MRC5 = test: Cytotoxicity against human MRC5 cells assessed as decrease in cell viability after 72 hrs by resazurin assay; assay type: cell-based; conditions: mrc5, 72 h
# Trypanosoma brucei [7] = test: Antitrypanosomal activity against bloodstream form of Trypanosoma brucei Lister 427 assessed as appearance of misshapen cells at 10 uM after 24 hrs by DAPI staining-based fluorescence microscopic method; assay type: functional, organism-based
# Outline: (§2)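 Bloodstream-form trypanosomes seeded at 2 × 10^5 cells/mL with 10 μM drug; samples taken at 0, 6, 12 and 24 h, pelleted at 4 °C, washed in PBS pH 7.4, air-dried on slides, fixed 15 min in 4% formaldehyde/PBS, mounted with DAPI. Nuclei, kinetoplasts, cell division and morphology were scored by brightfield and fluorescence microscopy.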
# Trypanosoma brucei [8] = test: Antitrypanosomal activity against bloodstream form of Trypanosoma brucei Lister 427 assessed as defect in cytokinesis at 10 uM after 6 hrs by DAPI staining-based fluorescence microscopic method; assay type: functional, organism-based; outline: as §2
# Trypanosoma brucei [9] = test: Antitrypanosomal activity against bloodstream form of Trypanosoma brucei Lister 427 assessed as appearance of rounded cells with multiple flagella at 10 uM after 12 hrs by DAPI staining-based fluorescence microscopic method; assay type: functional, organism-based; outline: as §2
# [10] = target: T1, Class 1 phosphodiesterase PDEB1 (Trypanosoma brucei); test: Inhibition of PDEB1 in bloodstream form of Trypanosoma brucei Lister 427 assessed as increase in intracellular cAMP levels after 5 hrs by ELISA; assay type: cell-based; outline: as §1
# Chain of 3',5'-cyclic-AMP phosphodiesterase 4B (Q07343 whole entry): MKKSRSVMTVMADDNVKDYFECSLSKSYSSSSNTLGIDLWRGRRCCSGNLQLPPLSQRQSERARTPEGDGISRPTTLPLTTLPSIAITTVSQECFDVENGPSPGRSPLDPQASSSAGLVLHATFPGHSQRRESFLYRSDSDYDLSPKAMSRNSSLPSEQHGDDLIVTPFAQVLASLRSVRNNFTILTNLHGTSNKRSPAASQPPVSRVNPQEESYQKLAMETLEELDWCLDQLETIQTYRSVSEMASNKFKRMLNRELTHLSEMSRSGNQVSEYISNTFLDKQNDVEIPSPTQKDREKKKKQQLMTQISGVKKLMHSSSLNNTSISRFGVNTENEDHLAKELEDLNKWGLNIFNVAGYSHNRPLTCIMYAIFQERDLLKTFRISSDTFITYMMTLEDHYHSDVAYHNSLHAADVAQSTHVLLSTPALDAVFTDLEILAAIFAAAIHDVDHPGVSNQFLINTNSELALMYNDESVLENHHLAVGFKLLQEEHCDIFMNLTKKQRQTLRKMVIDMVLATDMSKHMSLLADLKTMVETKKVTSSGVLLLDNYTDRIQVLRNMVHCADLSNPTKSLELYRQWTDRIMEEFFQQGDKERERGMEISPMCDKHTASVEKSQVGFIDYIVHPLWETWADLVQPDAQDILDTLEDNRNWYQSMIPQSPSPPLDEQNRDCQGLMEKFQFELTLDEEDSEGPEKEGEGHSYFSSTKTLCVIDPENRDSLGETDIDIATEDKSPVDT
SMILES,Ki [1],Ki [3],Ratio Ki [5],also measured
COc1ccc(C2=NN(C3CCCCCC3)C(=O)[C@@H]3CC=CC[C@H]23)cc1OCCCCOc1ccc(-c2nnn[nH]2)cc1,0.631 nM,,,inhibition [2]: Active
COc1ccc(C2=NN(C3CCCCCC3)C(=O)[C@H]3CC=CC[C@@H]23)cc1-c1ccc(C(=O)NCC(N)=O)cc1,50100 nM,3980 nM,,
N=C(N)c1ccc(OCCCCCOc2ccc(C(=N)N)cc2)cc1,,,,inhibition [4]: inactive
COc1ccc(C2=NN(C(C)C)C(=O)[C@@H]3CC=CC[C@H]23)cc1-c1ccc(C(=O)N2CCC[C@@H]2C(N)=O)cc1 (racemic),,,18,
COc1ccc(C2=NN(C(C)C)C(=O)[C@@H]3CC=CC[C@H]23)cc1-c1ccc(C(=O)N2CC[C@@H](O)C2)cc1 (racemic),,,15,
COc1ccc(C2=NN(C3CCCCCC3)C(=O)[C@@H]3CC=CC[C@H]23)cc1-c1ccc(C(=O)N2CCC[C@@H]2C(N)=O)cc1 (racemic),,,13,
COc1ccc(C2=NN(C3CCCCCC3)C(=O)[C@@H]3CC=CC[C@H]23)cc1-c1ccc(C(=O)N2CC[C@@H](O)C2)cc1 (racemic),,,9,
COc1ccc(C2=NN(C3CCCCCC3)C(=O)[C@@H]3CC=CC[C@H]23)cc1-c1ccc(C#N)cc1 (relative stereo),31.6 nM,501 nM,0.1,
COc1ccc(C2=NN(C3CCCCCC3)C(=O)[C@@H]3CC=CC[C@H]23)cc1-c1ccc(C(N)=O)cc1 (relative stereo),158 nM,158 nM,1,
COc1ccc(C2=NN(C3CCCCCC3)C(=O)[C@@H]3CC=CC[C@H]23)cc1-c1cccc(C(=O)O)c1 (relative stereo),12600 nM,7940 nM,2,
COc1ccc(C2=NN(C3CCCCCC3)C(=O)[C@@H]3CC=CC[C@H]23)cc1-c1ccc(C(=O)NCC(=O)NCCO)cc1 (relative stereo),3160 nM,398 nM,7,
COc1ccc(C2=NN(C(C)C)C(=O)[C@@H]3CC=CC[C@H]23)cc1-c1ccc(C(=O)NCC(N)=O)cc1 (relative stereo),2000 nM,100 nM,,IC50 (Trypanosoma brucei [6]; read-out: IC50): 6.7 µM; CC50 (MRC5): 35 µM
COc1ccc(C2=NN(C3CCCCCC3)C(=O)[C@@H]3CC=CC[C@H]23)cc1-c1ccc(C(=O)O)cc1 (relative stereo),7940 nM,1580 nM,5,
COc1ccc(C2=NN(C3CCCCCC3)C(=O)[C@@H]3CC=CC[C@H]23)cc1-c1ccc(C(=O)N(C)CC(N)=O)cc1 (relative stereo),2510 nM,398 nM,7,
COc1ccc(C2=NN(C3CCCCCC3)C(=O)[C@@H]3CC=CC[C@H]23)cc1-c1ccc(C(=O)NCCC(N)=O)cc1 (relative stereo),1000 nM,501 nM,2,
COCCNC(=O)CNC(=O)c1ccc(-c2cc(C3=NN(C4CCCCCC4)C(=O)[C@@H]4CC=CC[C@H]34)ccc2OC)cc1 (relative stereo),3980 nM,501 nM,8,
COc1ccc(C2=NN(C3CCCCCC3)C(=O)[C@@H]3CC=CC[C@H]23)cc1-c1ccc(C(=O)NCC(N)=O)cc1 (relative stereo),,,,Activity (Trypanosoma brucei [7]): Active; IC50 (Trypanosoma brucei [6]; read-out: IC50): 5.5 µM; CC50 (MRC5): 36 µM; Activity (Trypanosoma brucei [8]): Active; Activity (Trypanosoma brucei [9]): Active; inhibition [10]: Dose-dependent effect
COc1ccc(C2=NN(C3CCCCCC3)C(=O)[C@@H]3CC=CC[C@H]23)cc1-c1ccc(C(=O)NCC(=O)NC(C)C)cc1 (relative stereo),6310 nM,2000 nM,4,
COc1ccc(C2=NN(C3CCCCCC3)C(=O)[C@@H]3CC=CC[C@H]23)cc1-c1ccc(C(=O)NCCNC(C)=O)cc1 (relative stereo),3980 nM,794 nM,5,
COCCNC(=O)c1ccc(-c2cc(C3=NN(C4CCCCCC4)C(=O)[C@@H]4CC=CC[C@H]34)ccc2OC)cc1 (relative stereo),2000 nM,316 nM,7,
CNC(=O)CNC(=O)c1ccc(-c2cc(C3=NN(C4CCCCCC4)C(=O)[C@@H]4CC=CC[C@H]34)ccc2OC)cc1 (relative stereo),2510 nM,398 nM,6,
COc1ccc(C2=NN(C3CCCCCC3)C(=O)[C@@H]3CC=CC[C@H]23)cc1-c1ccc(C(=O)NCC(=O)N(C)C)cc1 (relative stereo),3160 nM,794 nM,4,
COc1ccc(C2=NN(C3CCCCCC3)C(=O)[C@@H]3CC=CC[C@H]23)cc1-c1ccc(C(=O)N2CC(=O)N(C)C2)cc1 (relative stereo),,,1.4,
COc1ccc(C2=NN(C3CCCCCC3)C(=O)[C@@H]3CC=CC[C@H]23)cc1-c1ccc(C(=O)N2CCC(=O)C2)cc1 (relative stereo),,,3,
COc1ccc(C2=NN(C3CCCCCC3)C(=O)[C@@H]3CC=CC[C@H]23)cc1-c1ccc(C(=O)N2CNC(=O)C2)cc1 (relative stereo),,,1,
O=C(Nc1c(Cl)cncc1Cl)c1ccc(OC(F)F)c(OCC2CC2)c1 [ROFLUMILAST],,3160 nM,,
Cc1ccc(C(=O)Nc2ccc(S(=O)(=O)O)c3cc(S(=O)(=O)O)cc(S(=O)(=O)O)c23)cc1NC(=O)c1cccc(NC(=O)Nc2cccc(C(=O)Nc3cc(C(=O)Nc4ccc(S(=O)(=O)O)c5cc(S(=O)(=O)O)cc(S(=O)(=O)O)c45)ccc3C)c2)c1 [SURAMIN],,,,IC50 (Trypanosoma brucei [6]; read-out: pIC50 (converted)): 0.0398 µM
